How the values were obtained:
[1] = Metabolic stability in human liver microsomes assessed as half life at 1 uM; format: ADME, Microsome
How it was run: (§1)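 Compound in 100 mM sodium phosphate, pH 7.4, with 0.1 mg/mL human liver microsomes and 5 mM MgCl2. Preincubated 10 min at 37 °C, then started with NADPH (15 mM stock). Run in duplicate, with NADPH-free controls. Sampled at 0–60 min and quenched in ice-cold acetonitrile with internal standard. Quantified by HPLC-UV; % remaining relative to 0 min gave t1/2, and scaled Clint in L/min/kg.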

[2] = Therapeutic index, ratio of IC50 for human H9 cells to EC50 for HIV1 3B; format: cell-based; settings: read-out: Ratio IC50/EC50
Liver microsomes = test: Intrinsic clearance in human liver microsomes at 1 uM; format: ADME, Microsome; how it was run: as §1
[3] = system: Human immunodeficiency virus 1; test: Antiviral activity against HIV1 3B replication in H9 cells; format: functional, organism-based; settings: Human immunodeficiency virus 1, 3B
H9 = test: Reduction in cell viability of human H9 cells; format: cell-based

| Compound | half-life at 1 µM [1] [min] | clearance (Liver microsomes) [L/h/kg] | EC50 [3] [µM] | selectivity ratio [2] | IC50 (H9) [µM] |
| --- | --- | --- | --- | --- | --- |
| Cc1c(O)c2ccc3c(c2oc1=O)[C@@H](OC(=O)C12CCC(C)(C(=O)O1)C2(C)C)[C@@H](OC(=O)C12CCC(C)(C(=O)O1)C2(C)C)C(C)(C)O3 (some centres undefined) | 3.5 | 120 | 2.1 | 15 | 31 |
| CC1(C)Oc2ccc3c(O)cc(=O)oc3c2[C@@H](OC(=O)C23CCC(C)(C(=O)O2)C3(C)C)[C@H]1OC(=O)C12CCC(C)(C(=O)O1)C2(C)C (some centres undefined) |  |  | 15 | > 3 | > 40 |
| Cc1cn([C@H]2C[C@H](N=[N+]=[N-])[C@@H](CO)O2)c(=O)[nH]c1=O [ZIDOVUDINE] |  |  | 0.05 | 38000 | 1900 |

Continued, in another order:

| half-life at 1 µM [1] [min] | clearance (Liver microsomes) [L/h/kg] | EC50 [3] [µM] | Compound | selectivity ratio [2] | IC50 (H9) [µM] |
| --- | --- | --- | --- | --- | --- |
| 3.4 | 120 | 0.02 | Cc1cc(=O)oc2c3c(ccc12)OC(C)(C)[C@H](OC(=O)C12CCC(C)(C(=O)O1)C2(C)C)[C@@H]3OC(=O)C12CCC(C)(C(=O)O1)C2(C)C (some centres undefined) | > 500 | > 10 |
|  |  | 1.2 | Cc1cc2c(c3oc(=O)cc(O)c13)[C@@H](OC(=O)C13CCC(C)(C(=O)O1)C3(C)C)[C@@H](OC(=O)C13CCC(C)(C(=O)O1)C3(C)C)C(C)(C)O2 (some centres undefined) | 12 | 14 |
| 9.6 | 42 | 0.77 | Cc1cc(=O)oc2c3c(ccc12)NC(C)(C)[C@H](OC(=O)C12CCC(C)(C(=O)O1)C2(C)C)[C@@H]3OC(=O)C12CCC(C)(C(=O)O1)C2(C)C (some centres undefined) | > 42 | > 32 |
| 3.1 | 138 | 1.5 | Cc1cc(=O)oc2c3c(c(O)cc12)OC(C)(C)[C@H](OC(=O)C12CCC(C)(C(=O)O1)C2(C)C)[C@@H]3OC(=O)C12CCC(C)(C(=O)O1)C2(C)C (some centres undefined) | > 25 | > 38 |
